# zVAD death inh – inhibitors of zVAD-triggered necroptosis, primary screen, L929 cells. L929 zVAD necroptosis rescue, ATP luminescence, 24 h; with zVAD 60 µM. viability rescue, % at 10 µM. 220,000 compounds, 0.38% hits;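 active = activation, scaled between plate controls, above about 75%, limit read from the data; inactive = activation under that limit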;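 also: 0% = zVAD with DMSO and 100% = DMSO alone without zVAD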
# TNF necrop inh – inhibitors of TNF-alpha triggered necroptosis, primary screen, cell-based, Jurkat FADD-/-, single concentration; Jurkat FADD-/- TNF necroptosis rescue, ATP luminescence, 24 h; 0 = TNF only, 100 = no-TNF cells; activation (protection from cell death), % at 10 µM; 220,000 compounds, 0.068% hits; AID 463075, 2010;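 active = activation, meaning protection from cell death, of at least 50% relative to plate controls; inactive = activation below 50%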;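 also: necroptosis triggered by 40 ng/mL TNF-alpha added together with compound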
# TNAP inh noacc – human TNAP enzyme inhibitors, primary screen, biochemical, luminescent, no phosphate acceptor, uHTS | Alkaline phosphatase, tissue-nonspecific isozyme (Homo sapiens), P05186 | purified TNAP, CDP-star luminescence, 30 min | inhibition, % at 20 µM | 200,000 compounds, 0.26% hits;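 active = tissue-nonspecific alkaline phosphatase inhibition above about 50% at 20 µM in the single-dose screen, limit read from the data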;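 also: 0% = DMSO negative control and 100% = EDTA positive control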
# Target sequence (P05186 whole entry, looked up): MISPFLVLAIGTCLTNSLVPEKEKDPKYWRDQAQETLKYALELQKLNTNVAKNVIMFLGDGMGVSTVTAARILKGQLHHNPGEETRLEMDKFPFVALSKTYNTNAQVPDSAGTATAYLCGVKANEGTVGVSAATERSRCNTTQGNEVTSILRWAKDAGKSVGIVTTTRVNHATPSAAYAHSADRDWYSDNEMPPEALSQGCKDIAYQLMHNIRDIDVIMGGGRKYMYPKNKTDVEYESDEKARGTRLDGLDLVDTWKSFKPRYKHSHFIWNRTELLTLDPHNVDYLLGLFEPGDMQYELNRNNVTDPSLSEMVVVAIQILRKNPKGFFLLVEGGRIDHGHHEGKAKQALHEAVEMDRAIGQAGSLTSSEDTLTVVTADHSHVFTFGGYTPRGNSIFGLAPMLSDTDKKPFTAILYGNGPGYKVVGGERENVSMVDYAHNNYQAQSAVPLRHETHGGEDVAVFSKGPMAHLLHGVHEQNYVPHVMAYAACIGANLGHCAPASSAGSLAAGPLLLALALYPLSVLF
# TNAP act hiacc – TNAP activators at high phosphate acceptor level, primary screen, biochemical, luminescence, uHTS. Alkaline phosphatase, tissue-nonspecific isozyme (Homo sapiens), P05186. purified TNAP, CDP-star luminescence, 1 M DEA, 30 min; stronger effect = higher value; 0 = EDTA background, 1 = DMSO-only activity. activation factor at 20 µM. 200,000 tested, under 10 active. AID 1136, 2008;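 active = activation factor at least 2 at 20 µM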
#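 Test system – human TNAP · Doses – 20 µM single point · Incubation – 30 min, room temperature · Signal – luminescent substrate turnover signal · Read-out basis – activation factor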
# SDO1 yeast rescue – growth rescue of sdo1-depleted yeast, primary screen, S. cerevisiae, bone marrow failure model; S. cerevisiae sdo1-depleted JHY4D growth rescue, OD600 30 h; stronger effect = higher value; pdr5 snq2 efflux-pump mutant strain; z-score at 10 µM; 140,000 compounds, 0.21% hits; AID 817, 2007;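 active = z-score above 3 at both the 24 hr and the 30 hr optical density reads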;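 also: z-score against mean and SD of all compound wells on the same plate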
# TNAP inh hiacc – human TNAP enzyme inhibitors, primary screen, biochemical, luminescent, high phosphate acceptor level, uHTS; Alkaline phosphatase, tissue-nonspecific isozyme (Homo sapiens), P05186; 200,000 compounds, 0.03% hits; purified TNAP, CDP-star luminescence, 1 M DEA; inhibition, % at 20 µM; AID 1135, 2008;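 active = over 50% inhibition of tissue-nonspecific alkaline phosphatase at 20 µM in the single-dose screen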;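 also: plate controls were DMSO wells for no effect and EDTA-quenched wells as full inhibition for full effect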
# SDO1 rescue DR – SDO1-depleted yeast growth rescue, concentration-response, diseases of bone marrow failure, JHY4D, OD600; shares compounds with SDO1 yeast rescue; S. cerevisiae JHY4D (SDO1-depleted) growth rescue, 30 h; stronger effect = higher value; efflux-deficient strain, SNQ2 and PDR5 mutated; OD recovery (concentration not given with the values); 440 compounds, 44% hits; AID 949, 2007;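 active = yeast growth recovered at 30 hours, either rising with dose fitted slope above 0.001 or with average optical density gain above 0.07, some results past the limit were not filed as active; inactive = growth falling with dose or no effect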;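 also: gain in OD600 from 0 h to 30 h averaged across all seven doses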
# * hit, by the source's call; nt = not tested or not shown. Only some compounds are listed: those with a hit (about 0.81% of all), similar ones and a draw of the others.
SMILES,zVAD death inh,TNF necrop inh,TNAP inh noacc,TNAP act hiacc,SDO1 yeast rescue,TNAP inh hiacc,SDO1 rescue DR
Cc1cc(C)nc(N(C#N)S(=O)(=O)c2ccc(Br)cc2)n1,-1,0,0,1,12*,3,0.037
Cc1nc2ccccn2c1C(=O)NCCCN1CCOCC1,0,-1,-6,1.1,1.9,-7,0.089*
O=C(Nc1nccs1)c1cccc(NC(=O)C2CC2)c1,6,12,-7,1,-1.3,-2,nt
O=C(Nc1ccsn1)c1ccc(Cl)cc1Cl,0,1,nt,nt,nt,nt,nt
O=C(Nc1ccc(N2CCOCC2)cc1)c1ccc(S(=O)(=O)NCc2ccco2)cc1,0,-1,nt,nt,nt,nt,nt
CN(C)CCCNC(=O)C1CCNCC1,1,1,-10,1,3.1*,-5,0.1*
CC1CC(C)CN(S(=O)(=O)c2ccccc2[N+](=O)[O-])C1 (stereo unspecified),0,1,2,1,-1,0,nt
COc1cc(/C=N/NC2=NCCCCC2)ccc1O,0,1,nt,nt,nt,nt,nt
COc1ccc(-c2noc(CCC(=O)N(C)c3cccc(C)c3)n2)cc1,0,-1,-10,1,4.3*,-4,0.045
COc1ccc(OCC(O)Cn2c(Nc3ccccc3)nc3c2c(=O)n(C)c(=O)n3C)cc1 (stereo unspecified),0,1,2,1,1.2,-4,0.052*
CC1=CC2=NC(=O)CC(C)(C(=O)N(CC(=O)NC(C)C)C3CCCC3)N2C=C1 (stereo unspecified),4,0,-1,1,nt,1,nt
Clc1ccc2noc(-c3ccccc3)c2c1,-1,-2,-4,1.1,-0.05,-7,nt
O=S(=O)(Nc1cccnc1)c1ccc(Cl)c(C(F)(F)F)c1,0,-1,10,1,9.6*,-2,0.058
CC(C)OC(=O)CSc1nnc(-c2ccccc2)n1N,0,-3,-4,1.1,6.7*,-5,0.044
O=C1CNC(=S)N1CCc1ccccc1Cl,0,1,nt,nt,nt,nt,nt
CCCn1c(O)c(C=Nc2ccccc2)sc1=S,1,2,1,0.9,nt,5,nt
COc1ccc(OCCNC(=O)/C=C/c2ccc([N+](=O)[O-])cc2)cc1,0,3,-9,1,15*,-4,0.038
COC(C(=O)Nc1ccc(S(=O)(=O)Nc2cccc3ccccc23)cc1)c1ccccc1 (stereo unspecified),1,6,-7,1,8.8*,-3,0.065
Cc1nc2nc(C)c(CCC(=O)NC(C)c3ccc4c(c3)OCCO4)c(C)n2n1 (stereo unspecified),0,-5,-10,1,2,-2,0.038
Cc1onc(-c2c(F)cccc2Cl)c1C(=O)NC1CCSC1=O (stereo unspecified),0,1,-8,1,5*,-2,0.059
COc1ccc(CCNC(=O)C2CC(c3ccccc3F)=NO2)cc1 (stereo unspecified),0,9,nt,nt,nt,nt,nt
CC(C)Cn1c(SCc2nc3ccccc3c(=O)[nH]2)nc2ccccc2c1=O,0,-2,-6,1,-1.5,-1,nt
CCCCN(C)C/C(O)=C(\C#N)c1nc(-c2ccccc2)cs1,12,2,-8,1,0.66,-1,nt
COc1ccc(C(=O)/C=C/c2cn(CN3CCN(C)CC3)c3ccccc23)cc1,65,-8,12,1,-0.58,2,nt
CN(C)c1ccc(/C=C2\N=C(c3ccc(Cl)c([N+](=O)[O-])c3)NC2=O)cc1,-1,-6,50*,0.6,nt,45,nt
SMILES,zVAD death inh,TNF necrop inh,TNAP inh noacc,TNAP act hiacc,SDO1 yeast rescue,TNAP inh hiacc,SDO1 rescue DR
COC(=O)C1C(=O)OC(C)(C)C1C(C)C(=O)c1ccccc1 (stereo unspecified),1,0,-21,1,4.8*,-4,0.036
O=C(C1COc2ccccc2O1)N1CCN(c2ccccc2F)CC1 (stereo unspecified),1,-1,-18,1.1,3.1*,-9,0.11*
Cc1ccc(NS(=O)(=O)c2cc([N+](=O)[O-])ccc2NNC(=S)Nc2cc(C)ccc2C)c(C)c1,1,-3,22,0.6,1.2,41,nt
O=C(COc1ncnc2ccccc12)Nc1cccc(S(=O)(=O)N2CCOCC2)c1,1,3,-15,1,3.6*,-2,0.066
COC(=O)c1c(C(=O)OC)c2cc(C)ccn2c1Cl,0,-4,-18,1.1,11*,-9,0.084*
O=S(=O)(N/N=C/c1ccc2c(c1)OCCO2)c1ccccc1,0,-2,-7,1.1,0.63,-7,nt
COc1ccc(C(=O)c2ccc(N3CCOCC3)c([N+](=O)[O-])c2)cc1,-1,-4,-8,1,nt,-3,nt
CC(C)(C)NC(=O)NC(=O)COc1ccccn1,0,-2,-1,1,3.2*,-3,0.056
CN(C)CCCNC(=O)c1cc(C(=O)C2CCCCC2)c[nH]1,4,0,-15,1,nt,-2,nt
O=C(Cn1cnc2cc([N+](=O)[O-])ccc2c1=O)Nc1ccccc1-c1ccccc1,2,2,nt,nt,nt,nt,nt
CCOc1ccc(C(=O)OCC(=O)Nc2cc(C)on2)cc1OCC,1,2,-5,1,-1.1,0,nt
COc1cc(Nc2ncnc(N)n2)cc(OC)c1,2,2,nt,nt,nt,nt,nt
CCCCn1c(C)nc2c(=O)n(C)c(=O)[nH]c21,0,-1,-8,1,2.4,-2,0.074*
CC(=O)c1c(C)[nH]c(C(=O)OCC(=O)NCCc2ccc(F)cc2)c1C,1,-3,-15,1.1,-0.63,-8,nt
O=C(CSc1nnc(-c2ccc(S(=O)(=O)N3CCCC3)cc2)o1)NCc1ccco1,0,2,0,1,2.6,0,0.038
CCn1nnnc1SCC(=O)c1ccc2c(c1)OCCO2,0,2,-3,1,10*,-2,0.029
COc1ccc(-c2cc(C(F)(F)F)nc(SCC(=O)Nc3cc(C)on3)n2)cc1,-1,-5,-10,1.1,1.5,-6,0.084*

# High-throughput results as filed in PubChem BioAssay.
